According to ChEMBL document CHEMBL4177768, “Synthesis and Biological Evaluation of Derivatives of Indoline as Highly Potent Antioxidant and Anti-inflammatory Agents” (J Med Chem, 2018):
Active and inactive are the calls of the source. The rule behind the calls is not given here.

Experiments:
[1] = system: Mus musculus; test: Antiinflammatory activity in Balb/C mouse assessed as reduction in LPS-induced IL6 production in liver at 0.1 to 10 umol/kg, sc administered LPS 15 mins post compound treatment measured after 4 hrs by ELISA; assay type: functional, organism-based
[2] = system: RAW264.7; test: Antiinflammatory activity in mouse RAW264.7 cells assessed as reduction in LPS-induced IL-6 production at 10 pM incubated for 2 hrs prior to LPS challenge measured after 24 hrs by ELISA; assay type: functional; parameters: scale not given: the % may be the effect or the level left
Summary of the method: (§1)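 RAW 264.7 macrophages were plated at 1×10^5 per well, grown overnight and washed with PBS. Compounds in water (final 1 pM-100 nM, medium with 2% FCS) were added 2 h at 37 °C before E. coli 0111:B4 LPS, 2.5 µg/mL. TNF-α was sampled at 8 h; IL-6 and nitrite (Griess) at 24 h. ELISA was used for cytokines. Values are % of the LPS + medium value in each experiment. Budesonide was the reference. 2-3 experiments, 6 wells per concentration.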

[3] = system: Mus musculus; test: Acute toxicity in Balb/C mouse assessed as change in water intake at 100 umol/kg, sc measured over 72 hrs; assay type: organism-based; conditions: in vivo
Summary of the method: (§2)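 Male Balb/C mice, 24-28 g, groups of 3; single sc injection of compound at 100 μmoles/kg or saline (1 mL/100 g). Food and water intake, body weight and general activity monitored over 72 h against saline-injected animals.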

[4] = system: Mus musculus; test: Acute toxicity in Balb/C mouse assessed as change in activity at 100 umol/kg, sc measured over 72 hrs; assay type: organism-based; conditions: in vivo; summary of the method: as §2
[5] = system: Mus musculus; test: Antiinflammatory activity in Balb/C mouse assessed as reduction in LPS-induced IL6 production in plasma at 0.1 umol/kg, sc administered LPS 15 mins post compound treatment measured after 4 hrs by ELISA; assay type: functional, organism-based
Summary of the method: (§3)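 Male Balb/C mice, 7-8 weeks old, given compound sc (0.1, 1 or 10 µmoles/kg) or saline. LPS 10 mg/kg was given ip 15 min later, and mice were killed 4 h after that. Spleens were homogenized in PBS with protease inhibitor and centrifuged at 14,000 g, 4 °C. Cytokines in plasma and tissue supernatants were measured by ELISA, with protein by BCA. Dexamethasone 5.6 µmoles/kg was the reference. n = 8-10 mice per treatment.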

[6] = system: RAW264.7; test: Cytoprotective activity against H2O2-induced oxidative stress in mouse RAW264.7 cells assessed as decrease in LDH release at 1 pM incubated for 2 hrs prior to H2O2 addition by colorimetric assay relative to control; assay type: functional; parameters: scale not given: the % may be the effect or the level left
Summary of the method: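 RAW 264.7 cells were seeded and pretreated with compound before H2O2 100 µM, in serum-free medium. Collected medium was centrifuged and incubated with reaction mix 30 min at room temperature. LDH was measured as NADH formation by colorimetric read at 490 nm. n = 8-10 replicates per concentration.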

[7] = system: RAW264.7; test: Antiinflammatory activity in mouse RAW264.7 cells assessed as reduction in LPS-induced TNF-alpha production at 10 pM incubated for 2 hrs prior to LPS challenge measured after 8 hrs by ELISA; assay type: functional; parameters: scale not given: the % may be the effect or the level left; summary of the method: as §1
[8] = system: Mus musculus; test: Acute toxicity in Balb/C mouse assessed as change in food intake at 100 umol/kg, sc measured over 72 hrs; assay type: organism-based; conditions: in vivo; summary of the method: as §2
[9] = system: RAW264.7; test: Antiinflammatory activity in mouse RAW264.7 cells assessed as reduction in LPS-induced nitric oxide production at 100 pM incubated for 2 hrs prior to LPS challenge measured after 24 hrs by Griess assay; assay type: functional; parameters: scale not given: the % may be the effect or the level left; summary of the method: as §1
[10] = system: RAW264.7; test: Antiinflammatory activity in mouse RAW264.7 cells assessed as reduction in LPS-induced IL-6 production at 100 pM incubated for 2 hrs prior to LPS challenge measured after 24 hrs by ELISA; assay type: functional; parameters: scale not given: the % may be the effect or the level left; summary of the method: as §1
[11] = system: Mus musculus; test: Antiinflammatory activity in Balb/C mouse assessed as reduction in LPS-induced IL6 production in spleen at 0.1 umol/kg, sc administered LPS 15 mins post compound treatment measured after 4 hrs by ELISA; assay type: functional, organism-based; summary of the method: as §3
[12] = system: RAW264.7; test: Cytoprotective activity against H2O2-induced oxidative stress in mouse RAW264.7 cells assessed as cell viability at 1 pM incubated for 2 hrs prior to H2O2 addition measured after 24 hrs by MTT assay (reference value: 68 to 72.8%); assay type: functional; conditions: read-out: Activity
[13] = system: Mus musculus; test: Antiinflammatory activity in Balb/C mouse assessed as reduction in LPS-induced TNF-alpha production in plasma at 0.1 umol/kg, sc administered LPS 15 mins post compound treatment measured after 4 hrs by ELISA; assay type: functional, organism-based; summary of the method: as §3
[14] = system: RAW264.7; test: Antiinflammatory activity in mouse RAW264.7 cells assessed as reduction in LPS-induced nitric oxide production at 10 pM incubated for 2 hrs prior to LPS challenge measured after 24 hrs by Griess assay; assay type: functional; parameters: scale not given: the % may be the effect or the level left; summary of the method: as §1
[15] = system: RAW264.7; test: Cytoprotective activity against H2O2-induced oxidative stress in mouse RAW264.7 cells assessed as decrease in LDH release at 1 pM incubated for 2 hrs prior to H2O2 addition by colorimetric assay relative to control; parameters: scale not given: the % may be the effect or the level left
[16] = system: Mus musculus; test: Acute toxicity in Balb/C mouse assessed as change in body weight at 100 umol/kg, sc measured over 72 hrs; assay type: organism-based; conditions: in vivo; summary of the method: as §2
[17] = system: Mus musculus; test: Antiinflammatory activity in Balb/C mouse assessed as reduction in LPS-induced TNF-alpha production in spleen at 0.1 umol/kg, sc administered LPS 15 mins post compound treatment measured after 4 hrs by ELISA; assay type: functional, organism-based; summary of the method: as §3
[18] = system: Mus musculus; test: Antiinflammatory activity in Balb/C mouse assessed as reduction in LPS-induced IL6 production in brain at 0.1 umol/kg, sc administered LPS 15 mins post compound treatment measured after 4 hrs by ELISA; assay type: functional, organism-based
[19] = system: RAW264.7; test: Antiinflammatory activity in mouse RAW264.7 cells assessed as reduction in LPS-induced nitric oxide production at 1 pM to 100 nM incubated for 2 hrs prior to LPS challenge measured after 24 hrs by Griess assay; assay type: functional, cell-based; summary of the method: as §1
[20] = system: RAW264.7; test: Antiinflammatory activity in mouse RAW264.7 cells assessed as reduction in LPS-induced IL-6 production at 1 nM incubated for 2 hrs prior to LPS challenge measured after 24 hrs by ELISA; assay type: functional; summary of the method: as §1
[21] = system: RAW264.7; test: Antiinflammatory activity in mouse RAW264.7 cells assessed as reduction in LPS-induced TNF-alpha production at 100 pM incubated for 2 hrs prior to LPS challenge measured after 8 hrs by ELISA; assay type: functional; summary of the method: as §1
[22] = system: RAW264.7; test: Cytoprotective activity against H2O2-induced oxidative stress in mouse RAW264.7 cells assessed as cell viability at 1 nM incubated for 2 hrs prior to H2O2 addition measured after 24 hrs by MTT assay (reference value: 68 to 72.8%); assay type: functional; conditions: read-out: Activity
[23] = system: RAW264.7; test: Antiinflammatory activity in mouse RAW264.7 cells assessed as reduction in LPS-induced TNF-alpha production at 1 pM to 100 nM incubated for 2 hrs prior to LPS challenge measured after 8 hrs by ELISA; assay type: functional, cell-based; summary of the method: as §1
[24] = system: RAW264.7; test: Antiinflammatory activity in mouse RAW264.7 cells assessed as reduction in LPS-induced TNF-alpha production at 1 nM incubated for 2 hrs prior to LPS challenge measured after 8 hrs by ELISA; assay type: functional; summary of the method: as §1
[25] = system: RAW264.7; test: Antiinflammatory activity in mouse RAW264.7 cells assessed as reduction in LPS-induced nitric oxide production at 1 nM incubated for 2 hrs prior to LPS challenge measured after 24 hrs by Griess assay; assay type: functional; summary of the method: as §1
[26] = system: RAW264.7; test: Cytoprotective activity against H2O2-induced oxidative stress in mouse RAW264.7 cells assessed as decrease in caspase-3 activity at 1 pM incubated for 4 hrs prior to H2O2 addition measured after 90 mins by caspase-GloR reagent-based luminescence assay relative to control; assay type: functional
Summary of the method: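 RAW 264.7 macrophages were pretreated with compound (1 pM or 1 nM) 4 h before H2O2 100 µM. Medium was replaced with fresh DMEM after 90 min and plates were incubated overnight. Caspase-Glo 3/7 reagent was added and luminescence read after 30 min at room temperature. Mean ± SD, 4-6 replicates.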

[27] = system: RAW264.7; test: Cytoprotective activity against H2O2-induced oxidative stress in mouse RAW264.7 cells assessed as increase in cell viability at 1 pM incubated for 2 hrs prior to H2O2 addition measured after 24 hrs by MTT assay; assay type: functional, cell-based
Summary of the method: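 RAW 264.7 macrophages cultured in DMEM with 10% FCS, seeded at 1 x 10^4 cells/mL. Pretreated 2 h with compound (1 pM to 100 nM) before H2O2 at 100 μM. Viability read by MTT (0.5 mg/mL final, 1 h, 37 °C, DMSO lysis, OD 570 nm) relative to vehicle. 2-3 experiments, at least 6 wells per concentration; mean ± SEM.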

CC(C)NC(=O)CCN1CCc2ccccc21.Cl
Activity [1]: inactive | Activity [2]: 50% | Activity [3]: Non-Toxic | Activity [4]: Non-Toxic | Activity [5]: Active | Activity [6]: 16% | Activity [7]: 50% | Activity [8]: Non-Toxic | Activity [9]: 50% | Activity [10]: 50% | Activity [11]: Active | viability at 1 pM [12]: 93.7% | Activity [13]: Active | Activity [14]: 50% | Activity [15]: 16% | Activity [16]: Non-Toxic | Activity [17]: Active | Activity [18]: Active

Cl.NCCCN1CCc2ccccc21
Activity [19]: Active | Activity [20]: Active | Activity [21]: Active | Activity [6]: 16% | viability at 0.001 µM [22]: 91.9% | Activity [23]: Active | Activity [9]: Active | Activity [10]: Active | Activity [24]: Active | Activity [15]: 16% | Activity [25]: Active | Activity [26]: inactive

O=c1c(O)c(-c2ccc(O)c(O)c2)oc2cc(O)cc(O)c12
Activity [27]: Active
